Laboratory results reported in ChEMBL document CHEMBL1131378, “Synthesis and endectocidal activity of novel 1-(arylsulfonyl)-1-[(trifluoromethyl)sulfonyl]methane derivatives” (J Med Chem, 1998).

How the values were obtained:
[1] = Partition coefficient (logP) (HPLC); type: physicochemical; settings: octanol/water
How it was run: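 Partition coefficient measured chromatographically.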

[2] = The pKa value in aqueous solution.; type: physicochemical
How it was run: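 pKa measured in aqueous solution.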

Haemonchus contortus [3] = assay: Compound was tested for % reduction of Haemonchus contortus worms in sheep dosed at 10 mg/kg by single ir injection; type: functional
How it was run: (§1)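 Lambs with baseline fecal egg counts on days 26–28 postinoculation randomised to groups and held in individual metabolism crates. A single 10 mg/kg BW intraruminal dose was given in PEG 200. Fecal EPG was measured daily. Total H. contortus worm counts were used to calculate % reduction as (TWC control − TWC treated)/TWC control × 100, against untreated controls.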

Haemonchus contortus [4] = assay: The compound was tested for % reduction of Haemonchus contortus worms in gerbils dosed at 25 mg/kg.; type: functional
How it was run: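 Mongolian gerbils infected with H. contortus received one oral gavage at 25 mg/kg BW in DMSO/H2O. Untreated infected gerbils served as negative controls and levamisole-dosed gerbils as positive controls, three per group. Stomachs and contents were vortexed in saline, incubated at 35 °C for at least 1 h and stained with iodine. Worms were counted per gerbil and % reduction taken against the mean of infected untreated controls.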

[5] = (§2) Number of days posttreated in which >90% mortality of ASF was seen following exposure of insects to serum from sheep treated with 10 mg/kg of BW of compound by single ir injection; type: functional
How it was run: (§3)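 Parasitized sheep (two per compound) received a single intraruminal injection at 10 mg/kg BW in PEG 200. Blood was drawn daily for 14 days and left about 24 h to separate. Serum-soaked dental wicks were exposed to adult stable flies for 48 h, with mortality compared to a serum-only control. Days posttreatment giving >90% mortality were counted.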

Rattus norvegicus = species on record: Rattus norvegicus; assay: Uncoupler concentration that reduced the respiratory control index by 50% of coupled rat liver mitochondria; type: functional
Stomoxys calcitrans [6] = assay: Insecticidal property against Stomoxys calcitrans measured as lowest concentration in bovine serum vs adult stable fly giving > 90% mortality; type: functional
How it was run: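 Serum titrated with compound from 100 ppm downward was soaked into dental wicks and placed in dishes with 10 chilled adult stable flies. Kept about 48 h at about 25 °C and 75–85% humidity. Percent mortality was scored at 24 and 48 h against a wick with control serum only.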

Haemonchus contortus [7] = assay: The compound was tested for % Reduction of Haemonchus contortus worms in sheep dosed at 10 mg/kg by single ir injection; type: functional; how it was run: as §1
Stomoxys calcitrans [8] = assay: as §2; type: functional; how it was run: as §3

CC(S(=O)(=O)c1ccc(OC(F)(F)F)cc1)S(=O)(=O)C(F)(F)F (stereo not drawn)
logP [1]: 3
pKa [2]: 6.2
Reduction (Haemonchus contortus [3]): 100%
Reduction (Haemonchus contortus [4]): 100%
Days [5]: 6
IC50 (Rattus norvegicus): 710 µM
ASF (Stomoxys calcitrans [6]): 25 p.p.m.

Cc1ccc(S(=O)(=O)CS(=O)(=O)C(F)(F)F)cc1
ASF (Stomoxys calcitrans [6]): >100 p.p.m.

O=S(=O)(CS(=O)(=O)C(F)(F)F)c1ccc(Cl)cc1Cl
ASF (Stomoxys calcitrans [6]): >100 p.p.m.

CCC(S(=O)(=O)c1ccc(Cl)cc1)S(=O)(=O)C(F)(F)F (stereo not drawn)
ASF (Stomoxys calcitrans [6]): 50 p.p.m.

O=S(=O)(c1ccc(OC(F)(F)F)cc1)C(CSc1ccc(OC(F)(F)F)cc1)S(=O)(=O)C(F)(F)F (stereo not drawn)
ASF (Stomoxys calcitrans [6]): 50 p.p.m.

CSC(S(=O)(=O)c1ccc(Cl)cc1)S(=O)(=O)C(F)(F)F (stereo not drawn)
ASF (Stomoxys calcitrans [6]): >100 p.p.m.

O=S(=O)(CS(=O)(=O)C(F)(F)F)c1cc(C(F)(F)F)cc(C(F)(F)F)c1
ASF (Stomoxys calcitrans [6]): 50 p.p.m.

O=S(=O)(CS(=O)(=O)C(F)(F)F)c1ccc(Cl)c(Cl)c1
logP [1]: 1.7
pKa [2]: 4
Reduction (Haemonchus contortus [7]): 100%
Reduction (Haemonchus contortus [4]): 100%
Days (Stomoxys calcitrans [8]): 1
IC50 (Rattus norvegicus): 3990 µM
ASF (Stomoxys calcitrans [6]): >100 p.p.m.

O=S(=O)(c1ccc(OC(F)(F)F)cc1)C(CSc1ccc(F)cc1)S(=O)(=O)C(F)(F)F (stereo not drawn)
Reduction (Haemonchus contortus [3]): 100%
Reduction (Haemonchus contortus [4]): 100%
Days [5]: 6
ASF (Stomoxys calcitrans [6]): 50 p.p.m.

O=S(=O)(CS(=O)(=O)C(F)(F)F)c1ccccc1
ASF (Stomoxys calcitrans [6]): 50 p.p.m.

O=S(=O)(c1ccc(Cl)c(Cl)c1)C(Cc1ccc(C(F)(F)F)cc1)S(=O)(=O)C(F)(F)F (stereo not drawn)
ASF (Stomoxys calcitrans [6]): 100 p.p.m.

O=S(=O)(CS(=O)(=O)C(F)(F)C(F)(F)C(F)(F)C(F)(F)F)c1ccc(OC(F)(F)F)cc1
ASF (Stomoxys calcitrans [6]): 25 p.p.m.

O=S(=O)(CS(=O)(=O)C(F)(F)F)c1ccc(SC(F)(F)C(F)F)c(Cl)c1
ASF (Stomoxys calcitrans [6]): >100 p.p.m.

O=S(=O)(CS(=O)(=O)C(F)(F)F)c1ccc(NS(=O)(=O)C(F)(F)F)cc1
ASF (Stomoxys calcitrans [6]): 100 p.p.m.

CC(C)(C)c1ccc(S(=O)(=O)CS(=O)(=O)C(F)(F)F)cc1
logP [1]: 2.4
pKa [2]: 5.1
IC50 (Rattus norvegicus): 2800 µM
ASF (Stomoxys calcitrans [6]): >100 p.p.m.

O=S(=O)(CS(=O)(=O)C(F)(F)F)c1ccc(F)cc1
logP [1]: 1.3
pKa [2]: 4.6
IC50 (Rattus norvegicus): 3150 µM
ASF (Stomoxys calcitrans [6]): 100 p.p.m.

O=S(=O)(CS(=O)(=O)C(F)(F)F)c1ccc(OC(F)(F)F)cc1
logP [1]: 2.2
pKa [2]: 4.1
Reduction (Haemonchus contortus [3]): 100%
Reduction (Haemonchus contortus [4]): 100%
Days [5]: 10
IC50 (Rattus norvegicus): 2950 µM
ASF (Stomoxys calcitrans [6]): 25 p.p.m.

FC(F)(F)Oc1ccc(SCSC(F)(F)F)cc1
ASF (Stomoxys calcitrans [6]): >100 p.p.m.

CC(S(=O)(=O)c1ccc(Cl)c(Cl)c1)S(=O)(=O)C(F)(F)F (stereo not drawn)
ASF (Stomoxys calcitrans [6]): 25 p.p.m.

O=S(=O)(CS(=O)(=O)C(F)(F)F)c1cccc(C(F)(F)F)c1
ASF (Stomoxys calcitrans [6]): >100 p.p.m.

O=S(=O)(CS(=O)(=O)C(F)(F)F)c1ccc(SC(F)(F)C(F)F)cc1
ASF (Stomoxys calcitrans [6]): >100 p.p.m.

O=S(=O)(CS(=O)(=O)C(F)(F)F)c1ccc(F)c(Cl)c1
ASF (Stomoxys calcitrans [6]): 100 p.p.m.

O=S(=O)(c1ccc(OC(F)(F)F)cc1)C(CSc1cccc(F)c1)S(=O)(=O)C(F)(F)F (stereo not drawn)
ASF (Stomoxys calcitrans [6]): 50 p.p.m.

O=S(=O)(CS(=O)(=O)C(F)(F)F)c1ccc(Cl)cc1
logP [1]: 1.9
pKa [2]: 4.4
Reduction (Haemonchus contortus [7]): 100%
Reduction (Haemonchus contortus [4]): 100%
Days (Stomoxys calcitrans [8]): 3
IC50 (Rattus norvegicus): 4000 µM
ASF (Stomoxys calcitrans [6]): 50 p.p.m.

O=S(=O)(CS(=O)(=O)C(F)(F)F)c1ccc(C(F)(F)F)cc1
logP [1]: 1
pKa [2]: 4
Reduction (Haemonchus contortus [3]): 100%
Reduction (Haemonchus contortus [4]): 100%
Days [5]: 0
IC50 (Rattus norvegicus): 5400 µM
ASF (Stomoxys calcitrans [6]): 50 p.p.m.

CC(C)(C)Sc1ccc(S(=O)(=O)CS(=O)(=O)C(F)(F)F)cc1
ASF (Stomoxys calcitrans [6]): >100 p.p.m.

O=S(=O)(CS(=O)(=O)C(F)(F)F)c1ccc(O)cc1
ASF (Stomoxys calcitrans [6]): >100 p.p.m.

O=S(=O)(CS(=O)(=O)C(F)(F)F)c1c(Cl)cccc1Cl
ASF (Stomoxys calcitrans [6]): >100 p.p.m.

CS(=O)(=O)Oc1ccc(S(=O)(=O)CS(=O)(=O)C(F)(F)F)cc1
ASF (Stomoxys calcitrans [6]): >100 p.p.m.

O=[N+]([O-])c1ccc(S(=O)(=O)CS(=O)(=O)C(F)(F)F)cc1
ASF (Stomoxys calcitrans [6]): >100 p.p.m.

O=S(=O)(CS(=O)(=O)C(F)(F)F)c1ccc(OS(=O)(=O)C(F)(F)F)cc1
ASF (Stomoxys calcitrans [6]): 100 p.p.m.

N#Cc1ccc(S(=O)(=O)CS(=O)(=O)C(F)(F)F)cc1
ASF (Stomoxys calcitrans [6]): >100 p.p.m.

COc1ccc(S(=O)(=O)CS(=O)(=O)C(F)(F)F)cc1
ASF (Stomoxys calcitrans [6]): >100 p.p.m.

O=S(=O)(c1ccc(OC(F)(F)F)cc1)C(CSc1ccc(Cl)cc1)S(=O)(=O)C(F)(F)F (stereo not drawn)
ASF (Stomoxys calcitrans [6]): 50 p.p.m.

O=S(=O)(CS(=O)(=O)C(F)(F)F)c1ccc(Br)cc1
ASF (Stomoxys calcitrans [6]): 25 p.p.m.

O=S(=O)(c1ccc(Cl)cc1)C(Cc1ccccc1)S(=O)(=O)C(F)(F)F (stereo not drawn)
ASF (Stomoxys calcitrans [6]): >100 p.p.m.

CC(S(=O)(=O)c1ccc(Cl)cc1)S(=O)(=O)C(F)(F)F (stereo not drawn)
ASF (Stomoxys calcitrans [6]): 50 p.p.m.

O=S(=O)(c1ccc(OC(F)(F)F)cc1)C(Cl)(Cl)S(=O)(=O)C(F)(F)F
ASF (Stomoxys calcitrans [6]): >100 p.p.m.

O=S(=O)(CS(=O)(=O)C(F)(F)F)c1ccccc1Cl
ASF (Stomoxys calcitrans [6]): >100 p.p.m.

O=S(=O)(CS(=O)(=O)C(F)(F)F)c1ccc(OC(F)(F)C(F)F)cc1
ASF (Stomoxys calcitrans [6]): 25 p.p.m.

O=[N+]([O-])c1ccc(O)c([N+](=O)[O-])c1 [2,4-DINITROPHENOL]
logP [1]: 1.5
pKa [2]: 4.6
IC50 (Rattus norvegicus): 1000 µM

Cc1cc(C(C#N)c2ccc(Cl)cc2)c(Cl)cc1NC(=O)c1cc(I)cc(I)c1O (stereo not drawn) [CLOSANTEL]
IC50 (Rattus norvegicus): 927 µM
